Assay outcomes: PubChem BioAssay, Johns Hopkins Ion Channel Center
Compounds with a hit are over-represented: about 3.5% of the library has one in this group of screens.
RGS4 block: RGS4 inhibitors, primary screen, cell-based, HEK293 M3R inducible RGS4, calcium flux. Regulator of G-protein signaling 4 (Homo sapiens), P49798. Fluo-4 calcium flux; hits give high values; triggered by carbachol at its EC20. B-score at 10 µM. 0.45% of 310,000 active;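 active means B-score, a plate-corrected calcium signal, over three deviations above library mean, with baseline fluorescence within five deviations of library mean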;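 further: RGS4 expression induced by doxycycline in cells with stable M3 receptor; B-score is computed from the integrated fluorescence ratio over baseline after carbachol; higher B-score means a larger calcium signal and so more RGS4 inhibition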
Target sequence (P49798 whole entry, looked up): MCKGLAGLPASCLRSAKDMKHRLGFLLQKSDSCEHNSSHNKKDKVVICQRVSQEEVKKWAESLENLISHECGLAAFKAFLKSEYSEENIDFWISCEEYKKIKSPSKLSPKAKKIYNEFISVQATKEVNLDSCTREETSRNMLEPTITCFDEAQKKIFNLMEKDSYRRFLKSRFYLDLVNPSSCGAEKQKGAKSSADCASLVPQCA
MrgX1 antag: antagonists of human MrgX1 receptor, primary screen, HEK293 cells, Fluo-4 calcium flux. BAM8-22 antagonism; hits give low values. Mas-related G-protein coupled receptor member X1 (Homo sapiens), Q96LB2. 1.3% of 310,000 active. B-score at 10 µM;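 active means calcium-response B-score plate-corrected more than 3 library SD below zero, starting fluorescence within 5 deviations, no agonist response on first addition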;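 further: peak minus trough fluorescence over baseline after final BAM8-22 challenge near maximal dose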
Target sequence (Q96LB2 whole entry, looked up): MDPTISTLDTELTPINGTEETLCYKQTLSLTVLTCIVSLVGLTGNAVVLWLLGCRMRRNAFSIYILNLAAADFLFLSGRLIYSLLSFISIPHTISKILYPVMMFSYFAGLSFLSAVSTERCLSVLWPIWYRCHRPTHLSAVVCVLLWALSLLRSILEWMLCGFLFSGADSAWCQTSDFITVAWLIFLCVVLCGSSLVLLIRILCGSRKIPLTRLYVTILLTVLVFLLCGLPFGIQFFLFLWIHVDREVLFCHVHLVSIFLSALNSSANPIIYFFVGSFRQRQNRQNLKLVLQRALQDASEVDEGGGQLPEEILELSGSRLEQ
MrgX1 allo act: positive allosteric modulators of MrgX1, primary screen, HEK293 cells, Fluo-4 calcium flux; FDSS; hits give high values; B-score at 10 µM; 0.63% of 310,000 active;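 active means plate-corrected calcium response at least 3 library SD above typical, normal starting fluorescence, not activating the receptor alone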;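 further: compound read alongside a low EC10 to EC30 dose of BAM8-22 agonist; peak minus trough fluorescence over baseline measured at the second addition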
MrgX1 ag: agonists of human MrgX1 receptor, primary screen, HEK293 cells, Fluo-4 calcium flux; B-score at 10 µM; AID 588627, 2011; Mas-related G-protein coupled receptor member X1 (Homo sapiens), Q96LB2; Fluo-4 calcium fluorescence, agonist mode; hits give high values; 0.44% of 310,000 active;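 active means calcium response B-score plate-corrected fluorescence ratio at least 3 library SD, with starting fluorescence B-score inside 5 SD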
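Material: HEK293 cells stably expressing human MrgX1 receptor | Quantity: 15,000 cells per well | Times: Cells plated overnight, dye loaded 0.5 h 37 °C, 0.5 h room temperature | Measured by: Kinetic Fluo-4 NW fluorescence of intracellular calcium | Control set: Positive and negative controls per plate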
RGS4 act: RGS4 potentiators or activators, primary screen, cell-based, HEK293 M3R inducible RGS4, calcium flux; carbachol calcium flux Fluo4; hits give low values; B-score at 10 µM; 0.92% of 310,000 active;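 active means B-score of the integrated calcium signal more than 4 SD below the library mean, with starting fluorescence not abnormally high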;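 further: negative B-score means reduced calcium response which marks RGS4 activation or potentiation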
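Test system: HEK293 cells with stable M3R and inducible RGS4; also added: carbachol at ECmax as muscarinic agonist stimulus; schedule: dye loading 30 min 37 °C, buffer rest 30 min RT; technique: kinetic calcium fluorescence imaging with Fluo4-AM dye, 2 µM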
Starred values were filed as active, the others as inactive.

What do the screens show for `NS(=O)(=O)c1ccc(-c2cccc(/C=C3\SC(=O)NC3=O)c2)cc1`?
RGS4 block: inactive; MrgX1 antag: inactive; MrgX1 allo act: inactive; MrgX1 ag: inactive; RGS4 act: inactive

What do the screens show for `Nc1ccc(C(=O)N2CCN(S(=O)(=O)c3ccc4c(c3)OCCO4)CC2)cc1[N+](=O)[O-]`?
RGS4 block: inactive; MrgX1 antag: inactive; MrgX1 allo act: inactive; MrgX1 ag: inactive; RGS4 act: inactive

How did COc1ccccc1C(=O)NC(=O)Nc1c(C)cc(C)cc1C do in these assays?
RGS4 block: inactive; MrgX1 antag: inactive; MrgX1 allo act: inactive; MrgX1 ag: inactive; RGS4 act: inactive

How did CCCC(C)c1nnc(NC(=O)c2cc(C(=O)OC)cc([N+](=O)[O-])c2)s1 (configuration not stated) do in these assays?
RGS4 block: inactive; MrgX1 antag: inactive; MrgX1 allo act: inactive; MrgX1 ag: inactive; RGS4 act: inactive

What do the screens show for `CCOC(=O)C(=Cc1ccc(Br)cc1)C(=O)OCC`?
RGS4 block: inactive; MrgX1 antag: inactive; MrgX1 allo act: inactive; MrgX1 ag: inactive; RGS4 act: inactive

What do the screens show for `CC(=O)n1cc(N(C(=O)CCl)c2ccc(C)cc2)c2ccccc21`?
RGS4 block: inactive; MrgX1 antag: inactive; MrgX1 allo act: inactive; MrgX1 ag: inactive; RGS4 act: -7.2*

How did O=C1NC(=S)S/C1=C1\Sc2ccccc2N1CCCS(=O)(=O)O do in these assays?
RGS4 block: inactive; MrgX1 antag: -4.8*; MrgX1 allo act: inactive; MrgX1 ag: inactive; RGS4 act: inactive

Results for Cc1cccc(N2CCN(C(=O)c3ccc4nc(-c5ccco5)c(-c5ccco5)nc4c3)CC2C)c1 (configuration not stated) ?
RGS4 block: inactive; MrgX1 antag: -7.6*; MrgX1 allo act: inactive; MrgX1 ag: inactive; RGS4 act: inactive

Results for CC(C)COC(=O)NC1c2ccccc2Oc2ccccc21 ?
RGS4 block: inactive; MrgX1 antag: inactive; MrgX1 allo act: inactive; MrgX1 ag: inactive; RGS4 act: inactive

How did O=[N+]([O-])c1ccc(-n2nncc2-c2ccc(Cl)cc2)cc1 do in these assays?
RGS4 block: inactive; MrgX1 antag: -4.9*; MrgX1 allo act: inactive; MrgX1 ag: inactive; RGS4 act: inactive

What do the screens show for `O=C(CN(C(=O)c1ccc2c(c1)OCCO2)c1ccccc1)NCC1CCCO1` (configuration not stated)?
RGS4 block: inactive; MrgX1 antag: inactive; MrgX1 allo act: inactive; MrgX1 ag: inactive; RGS4 act: inactive

How did CCOc1ccc(NC(=O)C(NC(=O)C2CCC(C)CC2)C(C)C)cc1 (configuration not stated) do in these assays?
RGS4 block: inactive; MrgX1 antag: inactive; MrgX1 allo act: inactive; MrgX1 ag: inactive; RGS4 act: -7*

How did O=C1OC(c2ccc(F)cc2)=C/C1=C\c1ccc([N+](=O)[O-])o1 do in these assays?
RGS4 block: inactive; MrgX1 antag: -7.8*; MrgX1 allo act: inactive; MrgX1 ag: inactive; RGS4 act: inactive

How did Cc1ccc(NC(=O)C2COc3ccccc3O2)cc1C (configuration not stated) do in these assays?
RGS4 block: inactive; MrgX1 antag: inactive; MrgX1 allo act: inactive; MrgX1 ag: inactive; RGS4 act: inactive

What do the screens show for `COc1nccc(Nc2ccccc2)c1C#N`?
MrgX1 antag: inactive; MrgX1 allo act: inactive; MrgX1 ag: inactive

What do the screens show for `CCOC(=O)N1CCC(C(=O)NNC(=O)c2ccc(Cl)cc2Cl)CC1`?
RGS4 block: inactive; MrgX1 antag: inactive; MrgX1 allo act: inactive; MrgX1 ag: inactive; RGS4 act: inactive

How did CCc1nc(SCC(=O)NC2CCCC2)c2oc3ccccc3c2n1 do in these assays?
RGS4 block: inactive; MrgX1 antag: inactive; MrgX1 allo act: inactive; MrgX1 ag: inactive; RGS4 act: inactive

Results for CN(C)/C=C1/OC(=O)C(C#N)=C1c1ccc(Cl)cc1 ?
RGS4 block: inactive; MrgX1 antag: inactive; MrgX1 allo act: inactive; MrgX1 ag: inactive; RGS4 act: inactive

Results for N#Cc1c(-n2cccc2/C=N/O)sc2c1CCCC2 ?
RGS4 block: inactive; MrgX1 antag: inactive; MrgX1 allo act: inactive; MrgX1 ag: 32*; RGS4 act: inactive

What do the screens show for `Cc1cc(C)c(S(=O)(=O)Nc2ccc3c4c(cccc24)CC3)c(C)c1`?
RGS4 block: inactive; MrgX1 antag: inactive; MrgX1 allo act: inactive; MrgX1 ag: inactive; RGS4 act: -7.5*

Results for CCOP(=O)(OCC)C(NC(=O)Nc1ccc(C)c(Cl)c1)c1ccccc1 (configuration not stated) ?
RGS4 block: inactive; MrgX1 antag: -7.8*; MrgX1 allo act: inactive; MrgX1 ag: inactive; RGS4 act: inactive

What do the screens show for `CCCCN1C(=O)C2(NNc3ccccc3O2)c2ccccc21` (configuration not stated)?
RGS4 block: inactive; MrgX1 antag: -6.1*; MrgX1 allo act: inactive; MrgX1 ag: inactive; RGS4 act: inactive

Results for O=C1C2C3C=CC(C4CC34)C2C(=O)N1c1cccc2ccccc12 (configuration not stated) ?
RGS4 block: inactive; MrgX1 antag: inactive; MrgX1 allo act: inactive; MrgX1 ag: inactive; RGS4 act: inactive

How did CCCCCCCCC(=O)N/N=C/c1ccccn1 do in these assays?
RGS4 block: inactive; MrgX1 antag: inactive; MrgX1 allo act: inactive; MrgX1 ag: inactive; RGS4 act: inactive

How did Cc1cc(C)n2nc(C(=O)N3CCCC(N4CCN(c5ccccc5C)CC4)C3)cc2n1 (configuration not stated) do in these assays?
RGS4 block: inactive; RGS4 act: inactive

What do the screens show for `Cc1ccccc1NS(=O)(=O)c1nnc(NC(=O)C(C)C)s1`?
RGS4 block: inactive; MrgX1 antag: inactive; MrgX1 allo act: inactive; MrgX1 ag: inactive; RGS4 act: inactive

How did Cc1ccc(C2CC(=O)NC(SCc3ccccc3)=C2C#N)o1 (configuration not stated) do in these assays?
RGS4 block: inactive; MrgX1 antag: inactive; MrgX1 allo act: inactive; MrgX1 ag: 30*; RGS4 act: inactive

How did N#C[C@H]1C2OC2c2ccccc2N1C(=O)c1ccccc1 (some centres not stated) do in these assays?
RGS4 block: inactive; MrgX1 antag: -7.9*; MrgX1 allo act: inactive; MrgX1 ag: inactive; RGS4 act: inactive
